Measurements gathered from unrelated publications.
Lines come from different studies, so protocols differ.
Target: 5-hydroxytryptamine receptor 2B (HTR2B, Homo sapiens, UniProt P41595)

CCN(Cc1ccccc1C(F)(F)F)C(=O)C1CCN(S(=O)(=O)c2ccc3[nH]ncc3c2)CC1 — inhibition (ligand displacement, radioligand; 10 µM): 32%
Cc1ncc(-c2cc(Cl)ccc2F)cc1-n1c(=O)n(CC(N)=O)c2ccccc21 — inhibition (ligand displacement; 10 µM): 72%
Ic1cccc2cnccc12 — inhibition (ligand displacement, radioligand; 10 µM): 79%
Clc1cccc(OC[C@@H]2CN(CCN3CCc4ccccc43)CCO2)c1 — Emax (calcium signal, agonist, fluorescence): 71.2%
O=C1N=C(N2CCCCN2)S/C1=C\c1ccc(F)cc1O — inhibition (ligand displacement, radioligand; 10 µM): < 10%
O=C(Nc1ccc(S(=O)(=O)N2CCC(Cl)CC2)cc1)c1ccc([N+](=O)[O-])o1 — inhibition (ligand displacement, radioligand; 10 µM): 8%
O=C(O)c1cc(-c2ccc(C3CCNCC3)cc2)c2ccc(-c3ccc(C(F)(F)F)cc3)cc2c1 — inhibition (ligand displacement; 10 µM): 7.95%
CCCNc1nc2ccccc2n1Cc1ccc(Cl)cc1 — inhibition (ligand displacement; 10 µM): 96.3%
CCN(CC)c1ccc(C2Nc3ccc(C(=O)c4ccccc4)cc3NC3=C2C(=O)CC(C)(C)C3)cc1 (centres unmarked) — inhibition (ligand displacement, radioligand; 10 µM): 50%
C#CCOCCOCCOc1ccc2c3c1C1CCCC1N3CCNC2 (racemic) — inhibition (ligand displacement, radioligand; 10 µM): ~70%
O=C(c1ccc(F)cc1)N(Cc1ccccc1)C1CCCCC1 — inhibition (cell-free assay, radioligand; 10 µM): 20%
Nc1ccc(-c2ccncc2)cc1NC(=O)N1CCCC1 — inhibition (ligand displacement, radioligand; 10 µM): 14%
N#Cc1cc(Cn2c(N3CCCC3)nc3ccccc32)ccc1F — inhibition (ligand displacement; 10 µM): 30.4%
O=C(c1ccc(Cl)cc1)N(Cc1ccccc1)C1CCCCC1 — inhibition (ligand displacement, radioligand; 10 µM): 19.9%
